Source: PubChem BioAssay AID504733 (Southern Research Specialized Biocontainment Screening …, 2011)

Tested on: E. coli UTI89 capsule, orcinol OD572
Experiment: surface polysaccharide capsule reduction in UPEC – orcinol colorimetric, UTI89 strain, 100 µM, orthogonal assay, confirmation (AID 504733)
Details: at 100 µM; hits give low values
Method in brief: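 System: UPEC UTI89 or ΔkpsM mutant bacteria; Medium: pH 5 Tris buffer for capsule release; Times: acid hydrolysis of precipitated polysaccharide 1 h at 80 °C, pH 2; Signal: orcinol colorimetric reaction, absorbance at 572 nm; Measure: surface capsule polysaccharide amount from orcinol absorbance; Control set: no-compound cultures and ΔkpsM mutant.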

Point of comparison: `CCOc1ccc(-c2cc(NC(=O)c3c(F)cccc3F)c(C(=O)O)s2)cc1`, capsule formation 9.04%. Against it:
- CC1=NN2C(=N)/C(=C\c3ccc(SCc4ccco4)o3)C(=O)N=C2S1 — higher, 20.2%
- O=C(ONc1ccc(N=NC(=O)c2ccccc2O)cc1)c1ccccc1 — higher, 16%
- COc1ccc2nc(NC(=O)c3ccc(Br)s3)sc2c1 — higher, 24.5%
- O=C(Nc1ccncc1)c1ccc2ncsc2c1 — higher, 19.1%
- O=C(NCc1cc([N+](=O)[O-])ccc1O)c1cccnc1Sc1ccccc1Cl — higher, 18.6%
